Measured values published in ChEMBL document CHEMBL1166006, “Bacterial transferase MraY inhibitors: synthesis and biological evaluation” (Bioorg Med Chem, 2010).
Activity calls are given as the source filed them. The calls are words filed in the database; no cut-off is given here.

What was measured:
[1] = system: Escherichia coli; assay: Inhibition of Escherichia coli MurG at 1 mM after 30 mins
How it was run: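 MurG from E. coli was assayed in final 200 mM Tris–HCl pH 7.5, 10 mM MgCl₂, UDP-[¹⁴C]GlcNAc, lipid I analogue and 35% (v/v) DMSO. The reaction ran 30 min at 37 °C and was stopped by boiling 3 min, then lyophilised. The residue was taken up in 2-propanol/ammonium hydroxide/water (6:3:1), which was also the chromatography mobile phase. Radioactive spots were quantified by scanner.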

[2] = biological target: T1, Phospho-N-acetylmuramoyl-pentapeptide-transferase (Bacillus subtilis (strain 168)) (UniProt Q03521); assay: Inhibition of Bacillus subtilis transferase MraY assessed as residual activity at 2 mM after 30 mins
T1 sequence (whole entry): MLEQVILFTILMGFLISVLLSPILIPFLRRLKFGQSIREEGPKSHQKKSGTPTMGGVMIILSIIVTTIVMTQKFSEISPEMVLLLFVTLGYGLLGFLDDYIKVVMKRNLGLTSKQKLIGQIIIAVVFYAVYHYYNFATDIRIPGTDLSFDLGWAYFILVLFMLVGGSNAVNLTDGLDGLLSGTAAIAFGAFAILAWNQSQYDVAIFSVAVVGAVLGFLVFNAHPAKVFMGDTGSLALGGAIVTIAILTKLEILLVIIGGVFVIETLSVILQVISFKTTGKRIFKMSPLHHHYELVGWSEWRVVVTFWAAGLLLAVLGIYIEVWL
How it was run: (§1)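 Enzyme addition started the reaction, which ran 30 min at 37 °C and was stopped by 1 min at 100 °C. Radioactive spots were quantified by scanner. Residual activity (screen at 2 mM) and IC₅₀ were calculated against an inhibitor-free control; mean of triplicates.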

[3] = biological target: T2, Phospho-N-acetylmuramoyl-pentapeptide-transferase (Bacillus subtilis (strain 168), UniProt Q03521); assay: Inhibition of Bacillus subtilis transferase MraY after 30 mins; how it was run: as §1
T2 sequence (Q03521 whole entry): T1 sequence (whole entry)

In the case of `O=C(NC[C@H]1O[C@@H](OC[C@H]2O[C@@H](Cn3ccc(=O)[nH]c3=O)[C@@H](O)[C@@H]2O)[C@H](O)[C@@H]1O)[C@@H]1CCCN1`, the inhibition [1] is reported as “inactive” and the Activity [2] is reported as 61%.
With `NCc1cn(C[C@H]2O[C@@H](OC[C@H]3O[C@@H](Cn4ccc(=O)[nH]c4=O)[C@@H](O)[C@@H]3O)[C@H](O)[C@@H]2O)nn1` the inhibition [1] was “inactive” and the IC50 [3] was 595 µM.
`NC[C@H]1O[C@@H](OC[C@H]2O[C@@H](Cn3ccc(=O)[nH]c3=O)[C@@H](O)[C@@H]2O)[C@H](O)[C@@H]1O` was tested, and the inhibition [1] was “inactive” and the IC50 [3] was 580 µM.
`O=C(NCc1cn(C[C@H]2O[C@@H](OC[C@H]3O[C@@H](Cn4ccc(=O)[nH]c4=O)[C@@H](O)[C@@H]3O)[C@H](O)[C@@H]2O)nn1)[C@@H]1CCCN1` was tested, and the inhibition [1] was “inactive” and the IC50 [3] was 820 µM.
For `N=C(N)NCc1cn(C[C@H]2O[C@@H](OC[C@H]3O[C@@H](Cn4ccc(=O)[nH]c4=O)[C@@H](O)[C@@H]3O)[C@H](O)[C@@H]2O)nn1`, the inhibition [1] was “inactive” and the IC50 [3] was 600 µM.
In the case of `N=C(N)NC[C@H]1O[C@@H](OC[C@H]2O[C@@H](Cn3ccc(=O)[nH]c3=O)[C@@H](O)[C@@H]2O)[C@H](O)[C@@H]1O`, the inhibition [1] is reported as “inactive” and the IC50 [3] is reported as 1790 µM.
